From ChEMBL document CHEMBL1150770, “Design, synthesis and biological evaluation of bis(hydroxyphenyl) azoles as potent and selective non-steroidal inhibitors of 17beta-hydroxysteroid dehydrogenase type 1 (17beta-HSD1) for the treatment of estrogen-dependent diseases” (Bioorg Med Chem, 2008)
The source made the active and inactive calls. The calls are words filed in the database; no cut-off is given here.

Tests used:
[1] = target: T1, 17-beta-hydroxysteroid dehydrogenase type 1 (Homo sapiens, UniProt P14061); assay: Inhibition of human placental 17beta-HSD1 using estrone substrate
T1 sequence (P14061 whole entry): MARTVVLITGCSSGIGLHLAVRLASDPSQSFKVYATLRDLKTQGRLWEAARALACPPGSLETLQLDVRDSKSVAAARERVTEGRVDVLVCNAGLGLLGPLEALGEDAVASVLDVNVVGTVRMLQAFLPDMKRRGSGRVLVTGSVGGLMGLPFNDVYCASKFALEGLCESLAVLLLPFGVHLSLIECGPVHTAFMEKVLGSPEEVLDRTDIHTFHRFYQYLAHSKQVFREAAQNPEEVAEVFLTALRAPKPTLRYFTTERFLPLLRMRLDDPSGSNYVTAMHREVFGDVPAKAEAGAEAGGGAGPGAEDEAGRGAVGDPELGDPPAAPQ
In short: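 Cytosolic fraction of human placenta incubated at 37 °C with NADH (500 µM) and inhibitor in 50 mM phosphate buffer, 20% glycerol, 1 mM EDTA, DMSO 1% final. Started with unlabelled plus [3H]-E1 (500 nM final); stopped after 10 min with HgCl2, extracted into diethylether. E1/E2 separated by HPLC with radio detection.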

[2] = target: T2, 17-beta-hydroxysteroid dehydrogenase type 2 (Homo sapiens, UniProt P37059); assay: Inhibition of human placental 17beta-HSD2 using 17-beta-estradiol substrate
T2 sequence (P37059 whole entry): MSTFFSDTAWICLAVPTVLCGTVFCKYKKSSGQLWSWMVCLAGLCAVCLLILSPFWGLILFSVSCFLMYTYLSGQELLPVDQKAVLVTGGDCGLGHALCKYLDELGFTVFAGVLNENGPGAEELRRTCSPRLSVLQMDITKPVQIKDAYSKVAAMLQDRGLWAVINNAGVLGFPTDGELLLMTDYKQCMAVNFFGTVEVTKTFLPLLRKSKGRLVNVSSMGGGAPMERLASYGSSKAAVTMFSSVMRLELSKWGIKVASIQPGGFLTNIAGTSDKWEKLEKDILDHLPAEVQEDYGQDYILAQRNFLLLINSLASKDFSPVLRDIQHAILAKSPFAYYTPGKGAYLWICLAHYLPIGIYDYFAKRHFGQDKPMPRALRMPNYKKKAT
In short: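 Human placental microsomal fraction incubated 20 min at 37 °C with NAD+ (1500 µM), test compound and unlabelled plus [3H]-E2 (500 nM final). Extraction and HPLC with radio detection as for 17β-HSD1. Conversion = AUC(E1)/[AUC(E1)+AUC(E2)] × 100.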

Homo sapiens = species on record: Homo sapiens; assay: Selectivity ratio of IC50 for human 17beta-HSD2 to IC50 for human 17beta-HSD1
In short: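 Selectivity factor computed as IC50 for placental microsomal 17β-HSD2 (E2 500 nM, NAD+ 1500 µM) divided by IC50 for placental cytosolic 17β-HSD1 (E1 500 nM, NADH 500 µM).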

[3] = target: T3, Estrogen receptor (Homo sapiens) (UniProt P03372); assay: Displacement of [2,4,6,7-3H]17beta-estradiol from human recombinant ERalpha receptor relative to 17-beta-estradiol
T3 sequence (whole entry): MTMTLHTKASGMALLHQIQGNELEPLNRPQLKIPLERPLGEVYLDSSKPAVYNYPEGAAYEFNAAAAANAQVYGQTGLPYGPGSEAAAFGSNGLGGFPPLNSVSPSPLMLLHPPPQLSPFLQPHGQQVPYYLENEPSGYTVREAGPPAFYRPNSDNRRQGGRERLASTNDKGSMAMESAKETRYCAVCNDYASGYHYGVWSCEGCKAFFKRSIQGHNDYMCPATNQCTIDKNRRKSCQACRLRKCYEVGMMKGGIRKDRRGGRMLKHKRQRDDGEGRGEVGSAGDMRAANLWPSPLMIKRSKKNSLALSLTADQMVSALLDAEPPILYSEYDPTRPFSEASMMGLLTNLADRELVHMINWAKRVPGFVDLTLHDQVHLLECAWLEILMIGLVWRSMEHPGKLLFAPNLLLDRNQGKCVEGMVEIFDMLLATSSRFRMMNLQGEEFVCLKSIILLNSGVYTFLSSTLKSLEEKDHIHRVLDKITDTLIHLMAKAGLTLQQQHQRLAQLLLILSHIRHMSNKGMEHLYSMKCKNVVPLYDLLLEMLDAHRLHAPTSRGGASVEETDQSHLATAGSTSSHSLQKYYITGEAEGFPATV
In short: (§1)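 ERα or ERβ (0.25 pmol) incubated with [2,4,6,7-3H]-E2 (10 nM) and test compound, 1 h, room temperature, 5% DMSO final. Non-specific binding with diethylstilbestrol (10 µM). Bound complexes captured on hydroxyapatite, washed, resuspended in ethanol and counted by liquid scintillation. RBA derived from inhibitor and E2 concentrations displacing 50% of bound labelled E2.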

[4] = target: Estrogen receptor beta (Homo sapiens) (UniProt Q92731); assay: Displacement of [2,4,6,7-3H]17beta-estradiol from human recombinant ERbeta receptor relative to 17-beta-estradiol; in short: as §1
T47D = assay: Estrogenic effect in human T47D cells assessed as stimulation of cell proliferation at 100 nM by MTT assay; format: functional, cell-based
In short: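 T-47D cells grown 48 h in phenol red-free RPMI 1640 with 5% DCC-FCS, then treated with compound at 100 nM final (ethanol 1% final). E2 0.1 nM as positive control, ethanol as negative control. Medium and additives renewed every 2–3 days; after 8 days MTT reduction read at 590 nm. Stimulation = (proliferation relative to control set at 1, minus 1) × 100%.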

[5] = target: T1, 17-beta-hydroxysteroid dehydrogenase type 1; assay: Inhibition of 17-beta-HSD1-mediated 17-beta-estradiol formation in human T47D cells; format: cell-based
In short: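 T47D cells, which express both 17β-HSD1 and 17β-HSD2, were kept in RPMI 1640 with 10% FCS at 37 °C, 5% CO₂. They were seeded in DMEM with FCS, then after 24 h switched to serum-free DMEM. Test compound was added in DMSO (1% final) and pre-incubated 30 min. Unlabelled plus [³H]-E1 (50 nM final) was added for 2.5 h. Steroids were extracted with ether, and E2 formed was quantified by HPLC with radiodetection.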

[6] = Apparent permeability across human Caco-2 cells; format: ADME, cell-based
In short: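 Caco-2 monolayers cultured 10 days at higher seeding density; cassette dosing with four reference compounds; donor concentration 50 µM in 0.2 M MES pH 6.5 with 1% ethanol or DMSO. Acceptor sampled at 0, 60, 120, 180 min, donor at 0 and 180 min; LC/MS/MS analysis; triplicate runs; monolayer integrity by TEER and lucifer yellow.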

Sequence of Estrogen receptor beta (Homo sapiens) (Q92731 whole entry): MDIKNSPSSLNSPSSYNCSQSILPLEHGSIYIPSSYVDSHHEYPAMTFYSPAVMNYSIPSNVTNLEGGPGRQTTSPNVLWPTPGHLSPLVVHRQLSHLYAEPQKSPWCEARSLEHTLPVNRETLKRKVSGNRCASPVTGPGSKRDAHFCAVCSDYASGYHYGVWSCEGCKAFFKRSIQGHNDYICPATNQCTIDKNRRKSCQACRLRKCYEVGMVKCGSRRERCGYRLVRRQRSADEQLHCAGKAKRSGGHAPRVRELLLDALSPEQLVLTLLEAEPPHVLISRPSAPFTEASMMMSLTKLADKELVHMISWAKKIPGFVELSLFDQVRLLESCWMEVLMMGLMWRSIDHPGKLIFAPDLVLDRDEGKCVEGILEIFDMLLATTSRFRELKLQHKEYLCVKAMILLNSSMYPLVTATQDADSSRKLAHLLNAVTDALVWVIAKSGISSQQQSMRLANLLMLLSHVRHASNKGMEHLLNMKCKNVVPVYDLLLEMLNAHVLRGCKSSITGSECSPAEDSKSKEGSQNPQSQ

| SMILES | IC50 [1] [nM] | IC50 [2] [nM] | Ratio IC50 (Homo sapiens) | RBA [3] [%] | RBA [4] [%] | Activity (T47D) | IC50 [5] [nM] | Papp [6] [×10⁻⁶ cm/s] |
| --- | --- | --- | --- | --- | --- | --- | --- | --- |
| Oc1ccc(-c2cc(-c3cccc(O)c3)on2)cc1 | 1610 | 270 | 0.2 | 0.01 | < 0.01 |  |  |  |
| Oc1ccc(-c2coc(-c3cccc(O)c3)n2)cc1 | 1850 | 250 | 0.1 | 0.01 | 0.01 |  |  |  |
| Oc1ccc(-n2cc(-c3cccc(O)c3)nn2)cc1 | 1320 | 8120 | 6 | < 0.01 | < 0.01 |  |  |  |
| Oc1ccc(-c2cn(-c3cccc(O)c3)nn2)cc1 | 840 | 7280 | 9 | 0.01 | 0.01 |  |  |  |
| Oc1ccc(-c2cnc(-c3cccc(O)c3)o2)cc1 | 310 | 17500 | 56 | 0.01 | 0.5 | inactive | 380 | 7.9 |
